An excerpt weighted towards active compounds, which were near 3.5% of everything screened.
MrgX1 antag = blocks BAM8-22 activation of human MrgX1 receptor. Q96LB2. MRGX1-HEK293 calcium flux, Fluo-4, BAM8-22 antagonism; active compounds read low. B-score at 10 µM. 1.3% of 310,000 active. AID 588676;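 active = calcium-response B-score plate-corrected more than 3 library SD below zero, starting fluorescence within 5 deviations, no agonist response on first addition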;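 also: peak minus trough fluorescence over baseline after final BAM8-22 challenge near maximal dose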
Target sequence (Q96LB2 whole entry, looked up): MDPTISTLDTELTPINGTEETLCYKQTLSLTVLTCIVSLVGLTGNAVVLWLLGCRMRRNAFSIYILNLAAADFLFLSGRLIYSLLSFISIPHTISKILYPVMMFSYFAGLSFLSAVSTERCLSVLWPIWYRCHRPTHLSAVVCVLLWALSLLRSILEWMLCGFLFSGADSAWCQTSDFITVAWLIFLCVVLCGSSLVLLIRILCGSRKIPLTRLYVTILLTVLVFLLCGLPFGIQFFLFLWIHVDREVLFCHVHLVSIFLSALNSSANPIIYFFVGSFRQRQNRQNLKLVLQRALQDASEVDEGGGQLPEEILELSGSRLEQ
RGS4 block = inhibitors of human RGS4; P49798; HEK293 M3R/RGS4 inducible, Fluo-4 calcium flux; active compounds read high; triggered by carbachol at its EC20; B-score at 10 µM; 0.45% of 310,000 active; AID 463165;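 active = B-score, a plate-corrected calcium signal, over three deviations above library mean, with baseline fluorescence within five deviations of library mean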;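 also: RGS4 expression induced by doxycycline in cells with stable M3 receptor; B-score is computed from the integrated fluorescence ratio over baseline after carbachol; higher B-score means a larger calcium signal and so more RGS4 inhibition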
Target sequence (P49798 whole entry, looked up): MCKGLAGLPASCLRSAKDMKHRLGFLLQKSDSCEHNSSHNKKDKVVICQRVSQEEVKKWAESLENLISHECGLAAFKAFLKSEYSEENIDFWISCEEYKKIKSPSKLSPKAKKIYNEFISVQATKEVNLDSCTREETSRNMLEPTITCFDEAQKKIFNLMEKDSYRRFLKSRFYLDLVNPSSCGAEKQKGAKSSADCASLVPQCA
RGS4 pot = RGS4 potentiation or activation. HEK293 M3R/inducible RGS4, carbachol calcium flux Fluo4; active compounds read low. B-score at 10 µM. 0.92% of 310,000 active. AID 463111;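 active = B-score of the integrated calcium signal more than 4 SD below the library mean, with starting fluorescence not abnormally high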;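 also: negative B-score means reduced calcium response which marks RGS4 activation or potentiation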
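Also added: carbachol at ECmax as muscarinic agonist stimulus; Assay system: HEK293 cells with stable M3R and inducible RGS4; Timing: overnight RGS4 induction, 30 min dye load 37 °C, 20 min compound RT; Measured by: Fluo4-AM (2 µM) calcium-flux fluorescence, kinetic read.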
MrgX1 allo act = human MrgX1 positive allosteric modulation, primary screen; 0.63% of 310,000 active; B-score at 10 µM; MrgX1-HEK293, Fluo-4 calcium flux, FDSS; active compounds read high; AID 588675; Q96LB2;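 active = plate-corrected calcium response at least 3 library SD above typical, normal starting fluorescence, not activating the receptor alone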;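 also: compound read alongside a low EC10 to EC30 dose of BAM8-22 agonist; peak minus trough fluorescence over baseline measured at the second addition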
MrgX1 ag = activates human MrgX1 receptor signaling; B-score at 10 µM; AID 588627; 0.44% of 310,000 active; Q96LB2; MrgX1-HEK293 cells, Fluo-4 calcium fluorescence, agonist mode; active compounds read high;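 active = calcium response B-score plate-corrected fluorescence ratio at least 3 library SD, with starting fluorescence B-score inside 5 SD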
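Material – MrgX1-expressing HEK293 cells · Input – 15,000 cells seeded per well · Dosing – compound as first of three additions · Times – overnight seeding, then 1 h dark dye loading · Measured by – kinetic Fluo-4 NW fluorescence of intracellular calcium · Read-out – B-scored fluorescence response ratio · Benchmarks – positive and negative control wells on each plate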
MrgX1 ag confirm = reconfirmed activator of human MrgX1 receptor signaling; activation, % at 10 µM; MrgX1-HEK293, Fluo-4 calcium fluorescence, FDSS; shares compounds with MrgX1 ag; 78% of 600 active; AID 602412;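 active = calcium signal rise, corrected for plate position, at least 3 library SD high, with starting brightness within 5 such deviations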
MrgX1 PAM conf = reconfirmed allosteric activator of human MrgX1 receptor; shares compounds with MrgX1 allo act; 13% of 1,200 active; activation (ratio percentage), % at 10 µM; MrgX1-HEK293, Fluo-4 calcium fluorescence, FDSS; AID 602413;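 active = ratio at least 3 SD above the weak peptide control, stable starting fluorescence, no direct agonism earlier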;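 also: compound followed by low BAM8-22 agonist challenge near EC20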
MrgX1 ant reconf = reconfirmed antagonist of human MrgX1 receptor signaling; 19% of 2,300 active; remaining BAM8-22 calcium response % of control (active compounds read low), % at 10 µM; shares compounds with MrgX1 antag; MrgX1-HEK293, BAM8-22 calcium flux, Fluo-4; active compounds read low; AID 602420;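 active = remaining agonist calcium response no higher than 100% minus 3 SD of agonist-only control wells, with starting fluorescence near control levels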;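 also: agonist BAM8-22 given at a near maximal EC90 to ECmax level; peak minus minimum fluorescence divided by baseline after agonist addition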
HEK293 Ca flux = MrgX1 antagonist counter-screen hit in parental HEK293 cells | shares compounds with MrgX1 antag | Fluo-4 calcium fluorescence, FDSS | fluorescence ratio F(max-min)/F0 at 10 µM | 2% of 4,000 active;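 active = duplicate-averaged calcium fluorescence ratio at least three times the standard deviation of buffer wells, a nonspecific response in parental cells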
HEK293 Ca counter = activity in parental HEK293 cells without MrgX1; shares compounds with MrgX1 antag; parental HEK293 calcium flux, Fluo-4 fluorescence ratio; active compounds read high; fluorescence ratio F(max-min)/F0 at 10 µM; 0.4% of 4,000 active; AID 624114;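 active = calcium fluorescence ratio, averaged over duplicates, at least 3 SD of the buffer-well ratio, meaning a nonspecific response in receptor-free cells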;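 also: untransfected parental HEK293 lacking MrgX1 used as counterscreen for MrgX1 allosteric activators; fluorescence change taken during the second addition on a kinetic imager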
HEK293 Ca cntr2 = activity in parental HEK293 cells lacking MrgX1 receptor; shares compounds with MrgX1 antag; 8.7% of 4,000 active; AID 624115; Fluo-4 calcium fluorescence (FDSS); active compounds read high; fluorescence ratio F(max-min)/F0 at 10 µM;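 active = calcium fluorescence ratio at least three times the spread of buffer wells, meaning a non-specific response in parental cells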
An asterisk follows results filed as active; ! = not active in a repeat.

Results for CN1CCN(c2ccc3c(c2)S(=O)(=O)c2ccccc2C3=O)CC1 ?
MrgX1 antag: inactive; RGS4 block: inactive; RGS4 pot: inactive; MrgX1 allo act: inactive; MrgX1 ag: 28*; MrgX1 ag confirm: inactive; HEK293 Ca flux: inactive; HEK293 Ca counter: inactive; HEK293 Ca cntr2: 51*

Results for Cc1ccc(-n2c(C)nc3ccccc3c2=O)cc1C ?
MrgX1 antag: inactive; RGS4 block: inactive; RGS4 pot: inactive; MrgX1 allo act: 7.7*; MrgX1 ag: inactive; MrgX1 PAM conf: 13%*; HEK293 Ca flux: inactive; HEK293 Ca counter: inactive; HEK293 Ca cntr2: inactive

How did Clc1ccc(C(c2ccc(Cl)cc2)n2cc[n+](CC(OCc3ccc(Cl)cc3Cl)c3ccc(Cl)cc3Cl)c2)cc1 (stereo not drawn) do in these assays?
MrgX1 antag: inactive; MrgX1 allo act: inactive; MrgX1 ag: inactive

Results for CC1CCCCN1Cc1ccc(Cl)nc1 (stereo not drawn) ?
MrgX1 antag: inactive; RGS4 block: inactive; RGS4 pot: inactive; MrgX1 allo act: inactive; MrgX1 ag: inactive

What do the screens show for `O=C1NC(=O)C(CCc2ccccn2)(Cc2ccc3c(c2)OCO3)C(=O)N1CCc1ccccc1` (stereo not drawn)?
MrgX1 antag: -5.2*; RGS4 block: inactive; RGS4 pot: inactive; MrgX1 allo act: inactive; MrgX1 ag: inactive; MrgX1 ant reconf: inactive; HEK293 Ca flux: inactive; HEK293 Ca counter: inactive; HEK293 Ca cntr2: inactive

How did COc1ccc(OCC#CCN2CCC(C)CC2)cc1 do in these assays?
MrgX1 antag: inactive; RGS4 block: inactive; RGS4 pot: inactive; MrgX1 allo act: inactive; MrgX1 ag: inactive

What do the screens show for `Cc1c(C(=O)N2CCC3(CC2)OCCO3)oc2ccc(S(=O)(=O)N3CCOCC3)cc12`?
MrgX1 antag: -4.5*; RGS4 block: inactive; RGS4 pot: inactive; MrgX1 allo act: inactive; MrgX1 ag: inactive; MrgX1 ant reconf: inactive; HEK293 Ca flux: inactive; HEK293 Ca counter: inactive; HEK293 Ca cntr2: inactive

Results for CCC(C)N1C(=O)NC(=O)C2(Cc3c(ccc4ccccc34)N(C)C2)C1=O (stereo not drawn) ?
MrgX1 antag: inactive; RGS4 block: inactive; RGS4 pot: inactive; MrgX1 allo act: inactive; MrgX1 ag: 34*; MrgX1 ag confirm: inactive; HEK293 Ca flux: inactive; HEK293 Ca counter: inactive; HEK293 Ca cntr2: inactive

Results for c1cc(CCN2CCCC2)ccn1 ?
MrgX1 antag: inactive; RGS4 block: inactive; RGS4 pot: inactive; MrgX1 allo act: inactive; MrgX1 ag: inactive

How did CN1CCCN(c2ccc([N+](=O)[O-])nc2)CC1 do in these assays?
MrgX1 antag: inactive; RGS4 block: inactive; RGS4 pot: inactive; MrgX1 allo act: inactive; MrgX1 ag: inactive

Results for C=C1C(=O)O[C@H]2[C@H]1[C@H](OC(=O)CC(=O)O[C@@H]1C[C@@H](C)[C@@H]3C=CC(=O)[C@@]3(C)[C@H]3OC(=O)C(=C)[C@H]13)C[C@@H](C)[C@H]1C=CC(=O)[C@]12C ?
MrgX1 antag: inactive; RGS4 block: inactive; RGS4 pot: inactive; MrgX1 allo act: inactive; MrgX1 ag: inactive

Results for CC[C@H](C)[C@@H]1O[C@@]2(C=CC1C)CC1C[C@@H](CC=C(C)C(O[C@H]3CC(OC)C(O[C@H]4CC(OC)C(O)C(C)O4)C(C)O3)C(C)C=CC=C3CO[C@@H]4C(O)C(C)=C[C@@H](C(=O)O1)[C@]34O)O2 (stereo partly drawn) ?
MrgX1 antag: inactive; MrgX1 allo act: inactive; MrgX1 ag: inactive

How did COc1ccc2ccccc2c1CNCCc1ccccc1 do in these assays?
MrgX1 antag: inactive; RGS4 block: inactive; RGS4 pot: inactive; MrgX1 allo act: inactive; MrgX1 ag: inactive

Results for COC(=O)c1ccc(NC(=O)CSc2nc3ccc(N4C(=O)C5C6C=CC(C6)C5C4=O)cc3s2)cc1 (stereo not drawn) ?
MrgX1 antag: -7.4*; RGS4 block: inactive; RGS4 pot: inactive; MrgX1 allo act: inactive; MrgX1 ag: inactive; MrgX1 ant reconf: 55%*; HEK293 Ca flux: inactive; HEK293 Ca counter: inactive; HEK293 Ca cntr2: inactive

How did C[C@H]1OC[C@@H](C[N+](C)(C)C)O1 do in these assays?
MrgX1 antag: inactive; RGS4 block: inactive; RGS4 pot: inactive; MrgX1 allo act: inactive; MrgX1 ag: 112*; MrgX1 ag confirm: 550%*; HEK293 Ca flux: inactive; HEK293 Ca counter: inactive; HEK293 Ca cntr2: 107*

Results for CNc1ccc2oc(C[C@H]3O[C@@]4(CC[C@H]3C)O[C@H]([C@H](C)C(=O)c3ccc[nH]3)[C@H](C)C[C@H]4C)nc2c1C(=O)O ?
MrgX1 antag: inactive; RGS4 block: inactive; RGS4 pot: inactive; MrgX1 allo act: inactive; MrgX1 ag: 160*; MrgX1 ag confirm: 823%*; HEK293 Ca flux: inactive; HEK293 Ca counter: inactive; HEK293 Ca cntr2: 158*

How did CCCC1=C(C(=O)OCC)C2(C(=O)Nc3ccccc32)C(C#N)=C(N)O1 (stereo not drawn) do in these assays?
MrgX1 antag: -4.6*; RGS4 block: inactive; RGS4 pot: inactive; MrgX1 allo act: inactive; MrgX1 ag: inactive; MrgX1 ant reconf: inactive; HEK293 Ca flux: inactive; HEK293 Ca counter: inactive; HEK293 Ca cntr2: inactive

How did CCCCOc1nc2ccccc2c(=O)n1-c1ccccc1 do in these assays?
MrgX1 antag: inactive; RGS4 block: inactive; RGS4 pot: inactive; MrgX1 allo act: 9.2*; MrgX1 ag: inactive; MrgX1 PAM conf: inactive; HEK293 Ca flux: inactive; HEK293 Ca counter: inactive; HEK293 Ca cntr2: 48*

Results for COc1ccc(C(=O)Oc2cccc3cccnc23)cc1S(=O)(=O)N1CCOCC1 ?
MrgX1 antag: -6*; RGS4 block: inactive; RGS4 pot: inactive; MrgX1 allo act: inactive; MrgX1 ag: inactive; MrgX1 ant reconf: inactive; HEK293 Ca flux: inactive; HEK293 Ca counter: inactive; HEK293 Ca cntr2: inactive

Results for COc1cccc(N2C(=O)NC(=O)/C(=C/c3ccc4c(c3)Cc3ccccc3-4)C2=O)c1 ?
MrgX1 antag: inactive; RGS4 block: inactive; RGS4 pot: inactive; MrgX1 allo act: inactive; MrgX1 ag: inactive

What do the screens show for `CC1OC(C[N+](C)(C)C)CC1O` (stereo not drawn)?
MrgX1 antag: inactive; MrgX1 allo act: inactive; MrgX1 ag: 80*; MrgX1 ag confirm: 502%*; HEK293 Ca flux: inactive; HEK293 Ca counter: inactive; HEK293 Ca cntr2: 104*
